# Cardiac RTF inh – cardiac RTF calcium sensitivity inhibitors, primary screen, biochemical, IANBD-TnC fluorescence, EC70 calcium; AID 493244, 2011; IANBD-labeled cardiac RTF, Ca2+ fluorescence; 340,000 tested, 0.12% active; inhibition, % at 7.15 µM;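 active = inhibition above the mean inhibition of all tested compounds plus 3 SD, cut at about 17% in these data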;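 also: assay run at fixed EC70 calcium of 1.6 mM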
# RTF Ca sens act – cardiac RTF calcium sensitivity activators, primary screen, biochemical, IANBD-TnC fluorescence, EC20 calcium; IANBD-labeled TnC RTF fluorescence at EC20 calcium; 0% EC20 calcium, 100% full calcium; Troponin I, cardiac muscle (Homo sapiens) + Troponin T, cardiac muscle (Homo sapiens) + …; 340,000 tested, 0.24% active; activation, % at 7.2 µM;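 active = activation above the mean over all tested compounds plus 3 SD, cut at about 30% in these data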;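 also: rise in fluorescence read as greater calcium sensitivity of cardiac thin filaments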
# Efflux pump inh – inhibitors of Candida efflux pumps in yeast, primary screen, S. cerevisiae, Nile Red, multiplex; S. cerevisiae Candida pump triplex; inhibition, % at 10 µM; 330,000 tested, 0.44% active; AID 485275, 2010;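 active = plate passing quality check with inhibition over a set limit, or well fluorescence over plate mean plus 4 SD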;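 also: Nile Red retained in pooled yeast measured as flow cytometry median fluorescence; 0% = buffer negative control and 100% = Enniatin B positive control; higher means more Nile Red kept so more efflux inhibition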
# UCH37 DUB inh – inhibitors of human UCH37 deubiquitinase, primary screen, biochemical, Ub-AMC cleavage, fluorescence | Ubiquitin carboxyl-terminal hydrolase isozyme L5 (Homo sapiens), Q9Y5K5 | purified proteasome/UCH37 | inhibition, % (test concentration not listed) | 330,000 tested, 0.33% active;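 active = mean inhibition over replicate wells above about 20%, limit read from the data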;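 also: 0% = compound-free wells with enzyme and 100% = wells lacking proteasome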
# Target sequence (Q9Y5K5 whole entry, looked up): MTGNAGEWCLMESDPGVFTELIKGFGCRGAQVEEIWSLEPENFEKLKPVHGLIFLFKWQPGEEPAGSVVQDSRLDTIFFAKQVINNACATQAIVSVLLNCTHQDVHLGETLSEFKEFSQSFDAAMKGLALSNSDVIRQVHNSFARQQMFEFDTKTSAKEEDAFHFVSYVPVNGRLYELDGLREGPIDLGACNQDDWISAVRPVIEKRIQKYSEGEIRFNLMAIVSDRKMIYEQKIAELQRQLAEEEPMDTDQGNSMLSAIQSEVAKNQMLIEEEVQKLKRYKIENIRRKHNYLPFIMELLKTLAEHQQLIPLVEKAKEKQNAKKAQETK
#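 Reagent: Ub-AMC substrate; assay system: Proteasome-associated human UCH37 deubiquitinase; controls: no-proteasome and no-compound wells; read-out: % inhibition of Ub-AMC cleavage fluorescence; timing: 30 min preincubation with enzyme, 25 min cleavage at room temperature; signal: AMC fluorescence from Ub-AMC cleavage, excitation 355 nm, emission 460 nm; buffer or medium: Tris-HCl pH 7.4 plus ovalbumin, ATP-MgCl2, DTT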
# SUMO Mot1 rescue – yeast Mot1-301 growth rescue at high temperature, primary screen, SUMOylation pathway inhibitor project, S. cerevisiae, ATP luminescence, 38.5C | S. cerevisiae Mot1-301 growth rescue; percent above DMSO median, 100 means doubled | growth rescue, % at 18.8 µM | 320,000 tested, 1% active;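 active = every valid replicate shows activation above 250% relative to neutral control wells; inactive = the rest, any valid replicate at or below 250%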;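 also: OY570 slx delta 5 strain wells were the positive control but not used for scaling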
# ARNT TACC3 PPI – disruptors of ARNT/TACC3 protein interaction, primary screen, biochemical, AlphaScreen, single concentration; 390,000 tested, 0.66% active; AlphaScreen His-ARNT PAS-B/GST-TACC3 binding, luminescence; TACC3 fragment carries E629A point mutation; inhibition, % at 9.99 µM;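 active = mean inhibition of replicates at least 50% and at least half of replicates each reaching 50%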;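 also: 0% = complete ARNT plus TACC3 wells and 100% = ARNT alone without TACC3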
# The depositor's hits bear a star; i = inactive; . = no result shown; + = active, no number. Only some compounds are listed: those with a hit (about 2.1% of all), similar ones and a draw of the others.
SMILES,Cardiac RTF inh,RTF Ca sens act,Efflux pump inh,UCH37 DUB inh,SUMO Mot1 rescue,ARNT TACC3 PPI
CCOC(=O)c1c(N=CN(C)C)sc(C=NNc2ccccc2)c1-c1ccccc1Cl,.,.,.,-5.2,.,.
CCN1/C(=C/C=C/C=C/c2sc3ccccc3[n+]2CC)Sc2ccccc21,.,.,0.8*,.,-24.8,.
N#Cc1c(N=Cc2cccnc2)sc2c1CCCC2,.,.,.,7.0,.,.
Cc1cc(C(=O)O)ccc1-c1ccc(/C=C2\SC(=O)N(CC(=O)Nc3ccc4c(c3)OCO4)C2=O)o1,-1.6,46.0*,0.0,.,7.8,-15.6
Cc1nc2c(C)cccc2cc1C(=O)NN=Cc1ccc(N(C)C)cc1,.,.,.,4.5,.,.
C[C@H](NC(=O)OC(C)(C)C)C(=O)N/N=C/c1cccc2nccnc12,2.2,3.7,0.0,.,-4.0,26.6*
Cc1cc(O)c2c(c1O)C(=O)[C@]13C(=C2O)C(=O)[C@@H]2[C@@H](O)[C@H]1[C@@H]1[C@H](O)[C@H]3C(=O)C3=C(O)c4c(O)cc(C)c(O)c4C(=O)[C@]312,10.0,3.1,0.1,20.9*,.,47.4*
S=C(NN=Cc1ccccc1Cl)Nc1cccc(Cl)c1Cl,.,.,.,6.9,.,.
Cc1ccc(S(=O)(=O)NNC(=O)CCC(=O)Nc2ccc(C)c(C)c2)cc1,-2.6,0.4,0.5,2.1,349.7*,-1.9
CCOC(=O)N1CCN(CC(=O)Nc2nnc(C(F)(F)F)s2)CC1,-0.2,-2.0,-0.3,2.4,3.8,-0.5
O=S(=O)(c1cccs1)N1CCN(c2ncccn2)CC1,-0.5,3.5,0.0,2.6,+,20.0
CCOc1ccc(C(Nc2ccc(C)cc2)P2(=O)OCCC(C)O2)cc1 (stereo not drawn),-16.3,0.2,0.0,29.8*,-2.9,-2.8
CC(=NNC(=S)N1CCN(C2CCCCCC2)CC1)c1ccccn1,-6.5,6.4,.,.,.,76.6*
OC(Cc1ccncc1)(c1ccccc1)c1ccccc1,-7.4,-0.6,-0.1,24.7*,155.4,-3.1
CC1(C)CC(=O)C(=NNc2ccc(Cl)cc2)CO1,.,.,.,6.3,.,.
Nc1nc2ccc(C(=O)NCCOC(=O)C3CCCCC3)cc2s1,-13.1,6.1,-0.1,-0.3,1.0,65.5*
CC(NC(=O)c1ccccc1)C(=O)NN=Cc1ccco1 (stereo not drawn),.,.,.,2.1,.,.
NS(=O)(=O)c1ccc(NC(=S)Nc2ccc(S(=O)(=O)N3CCCC3)cc2)cc1,3.6,1.9,-0.1,-1.0,-1.8,-0.3
Cc1ccccc1C(=O)N1CCN(c2ccc(NC(=O)c3cccnc3Cl)cc2)CC1,-3.4,2.6,-0.1,1.1,-4.0,11.5
CCOc1ccc(NC(=O)Cn2c(=O)oc3cc(Cl)ccc32)cc1,-1.9,0.1,0.1,-1.0,146.9,-4.7
CC(C)CSC1=NSC2=NC(=O)/C(=C\c3coc4ccccc4c3=O)C(=N)N12,i,662.2*,0.0,-12.4,-20.2,-3.7
Cc1c(CCC(=O)N[C@@H](C)C(=O)O)c(=O)oc2cc3occ(-c4ccccc4)c3cc12,-6.4,-4.8,0.1,-14.7,-36.9,48.9*
CCCc1nnc(NS(=O)(=O)c2ccc(OC)cc2)s1,2.5,3.4,0.0,.,774.4*,-14.2
CC(=NNC(=O)c1ccccc1O)c1cccc(NC(=O)c2ccccc2)c1,.,.,.,2.0,.,.
O=c1[nH]ncc2c3ccccc3n(Cc3cccc(Cl)c3)c12,-54.4,55.7*,0.1,.,186.4,-10.6
CCNC(=S)NN=C(C)c1ccc(N2CCOCC2)cc1,.,.,.,-14.4,.,.

# Source: PubChem BioAssay (several laboratories)
